Data published in ChEMBL document CHEMBL3784923, “Azathioprine pharmacokinetics after intravenous, oral, delayed release oral and rectal foam administration” (Gut, 1996).

Assays:
[1] = Drug excretion in feces of human treated with Eudragit coated tablets; format: ADME, tissue-based; details: faeces, po, read-out: Drug excretion
[2] = Stability in whole blood (unknown origin) using compound stored in ice water slurry; format: ADME, tissue-based; details: unidentified
Homo sapiens = species: Homo sapiens; assay: Toxicity in inflammatory bowel disease patient assessed as induction of leucopenia; format: organism-based; details: in vivo
[3] = Cmax in uraemic patient (8 patients) at 100 mg, po; details: human, in vivo
[4] = Stability in plasma (unknown origin) using compound stored in frozen condition; format: ADME, cell-free; details: unidentified
[5] = Oral bioavailability in uraemic patient (8 patients) at 100 mg; details: human, in vivo
[6] = Volume of distribution at steady state in uraemic patient (15 patients) at 100 mg, iv; details: human, in vivo
[7] = Clearance in uraemic patient (15 patients) at 100 mg, iv; details: human, in vivo
[8] = Tmax in uraemic patient (8 patients) at 100 mg, po; details: human, in vivo
[9] = Stability in plasma (unknown origin) at room temperature; format: ADME, cell-free; details: unidentified
Procedure, shortened: (§1)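 6MP in plasma was held at room temperature, both unextracted and after extraction, and measured by HPLC.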

[10] = Stability of the compound in extracted form in plasma (unknown origin) at room temperature; format: ADME, cell-free; details: unidentified; procedure, shortened: as §1

Row | Compound | dose excreted [1] [%] | Stability [2] | Activity (Homo sapiens) [%] | Cmax [3] [ng/mL] | Stability [4] | bioavailability [5] [%] | Vd [6] [L/kg] | clearance [7] [mL/min/kg] | Tmax [8] [h] | Stability [9] [h] | Stability [10]
1 | Nc1ccc(O)c(C(=O)O)c1 [MESALAMINE] | 25 |  |  |  |  |  |  |  |  |  | 
2 | Cn1cnc([N+](=O)[O-])c1Sc1ncnc2nc[nH]c12 [AZATHIOPRINE] |  | <= 5 hr | 2 | 22 | <= 1 yr | 41 | 9.3 | 103 | 1.5 |  | 
3 | Sc1ncnc2nc[nH]c12 [MERCAPTOPURINE ANHYDROUS] |  | <= 5 hr | 2 |  | <= 1 yr |  |  |  |  | 4 | <= 30 hr
